Test results reported in ChEMBL document CHEMBL5107935, “Modulating β-arrestin 2 recruitment at the δ- and μ-opioid receptors using peptidomimetic ligands” (RSC Med Chem, 2021).

How the values were obtained:
[1] = molecular target: T1, Delta-type opioid receptor (Homo sapiens, UniProt P41143); test: Displacement of [3H]DPDPE from human delta opioid receptor expressed in CHO cell membrane measured after 90 mins by liquid scintillation counting method; type: cell membranes
Outline: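 Membranes (7 μg protein) were added and incubated 90 min at room temperature in 50 mM Tris HCl, 10 mM MgCl2, 1 mM EDTA, pH 7.4. Samples were filtered on GF-B, washed 4× with ice-cold 50 mM Tris HCl, and counted by scintillation. Points were run in duplicate.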

[2] = molecular target: T2, Mu-type opioid receptor (Homo sapiens, UniProt P35372); test: Displacement of [3H]DAMGO from human mu opioid receptor expressed in CHO cell membrane incubated for 90 mins by liquid scintillation counting method; type: cell membranes
[3] = species: Homo sapiens; test: Selectivity ratio, ratio of Ki for displacement of [3H]DAMGO from human mu opioid receptor expressed in CHO cell membrane to Ki for displacement of [3H]DPDPE from human delta opioid receptor expressed in CHO cell membrane; type: cell membranes
[4] = molecular target: Delta-type opioid receptor (Mus musculus, UniProt P32300); test: Agonist activity at FLAG-tagged mouse delta opioid receptor expressed in human HEK293 cells assessed as inhibition of forskolin stimulated cAMP production preincubated for 20 mins followed by forskolin stimulation and measured after 15 mins by GloSensor assay; type: functional, cell-based
Outline: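 HEK293 cells transiently transfected 1:3 with FLAG-mouse δOR or HA-mouse μOR plus pGloSensor22F-cAMP; used two days later at 20,000 cells/well. GloSensor reagent (2% final) applied 90 min at room temperature, then drug 20 min, then forskolin (30 μM final) 15 min, all at room temperature. Luminescence read; triplicates; pIC50 from nonlinear regression.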

[5] = molecular target: T1, Delta-type opioid receptor; test: Agonist activity at human delta opioid receptor expressed in CHO cells co-expressing beta-arrestin2 assessed as beta-arrestin2 recruitment measured after 90 mins by PathHunter assay; type: functional, cell-based
Outline: (§1)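 PathHunter CHO cells expressing human δOR and β-arrestin 2 were plated at 2,500 cells/well one day before use. Drug was applied for 90 min at 37 °C/5% CO2, followed by PathHunter assay buffer for 60 min at room temperature. Luminescence was read. Points were run in duplicate, and pEC50 was obtained by nonlinear regression; values are means ± SEM.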

[6] = molecular target: T1, Delta-type opioid receptor; test: Agonist activity at human delta opioid receptor expressed in CHO cells co-expressing beta-arrestin2 assessed as beta-arrestin2 recruitment by measuring maximum efficacy measured after 90 mins by PathHunter assay; type: functional, cell-based; details: filed as agonist; outline: as §1
[7] = molecular target: Mu-type opioid receptor (Mus musculus, UniProt P42866); test: Agonist activity at FLAG-tagged mouse mu opioid receptor expressed in human HEK293 cells assessed as inhibition of forskolin stimulated cAMP production preincubated for 20 mins followed by forskolin stimulation and measured after 15 mins by GloSensor assay; type: functional, cell-based
[8] = molecular target: T2, Mu-type opioid receptor; test: Agonist activity at human mu opioid receptor expressed in CHO cells co-expressing beta-arrestin2 assessed as beta-arrestin2 recruitment measured after 90 mins by PathHunter assay; type: functional, cell-based

T1 sequence (P41143 whole entry): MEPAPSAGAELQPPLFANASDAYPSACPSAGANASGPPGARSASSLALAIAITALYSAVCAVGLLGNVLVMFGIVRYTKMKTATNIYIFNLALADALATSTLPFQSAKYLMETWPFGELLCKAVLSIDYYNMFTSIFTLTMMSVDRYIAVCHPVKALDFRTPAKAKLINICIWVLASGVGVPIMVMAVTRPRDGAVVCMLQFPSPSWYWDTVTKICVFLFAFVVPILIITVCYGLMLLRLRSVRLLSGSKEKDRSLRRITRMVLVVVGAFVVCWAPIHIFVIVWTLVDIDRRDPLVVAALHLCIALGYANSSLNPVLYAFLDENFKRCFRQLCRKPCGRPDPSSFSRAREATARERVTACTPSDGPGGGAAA
Chain of Mu-type opioid receptor (Mus musculus, UniProt P42866) (P42866 whole entry): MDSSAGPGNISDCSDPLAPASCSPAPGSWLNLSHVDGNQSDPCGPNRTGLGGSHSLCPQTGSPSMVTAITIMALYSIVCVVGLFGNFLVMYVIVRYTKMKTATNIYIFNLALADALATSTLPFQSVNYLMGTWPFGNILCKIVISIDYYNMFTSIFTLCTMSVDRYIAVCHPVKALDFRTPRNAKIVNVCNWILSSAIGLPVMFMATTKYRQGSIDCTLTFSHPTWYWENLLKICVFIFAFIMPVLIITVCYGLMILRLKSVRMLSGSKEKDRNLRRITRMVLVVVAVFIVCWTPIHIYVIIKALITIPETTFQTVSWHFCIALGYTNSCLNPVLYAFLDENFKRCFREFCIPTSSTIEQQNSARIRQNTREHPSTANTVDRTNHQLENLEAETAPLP
Chain of Delta-type opioid receptor (Mus musculus, UniProt P32300) (P32300 whole entry): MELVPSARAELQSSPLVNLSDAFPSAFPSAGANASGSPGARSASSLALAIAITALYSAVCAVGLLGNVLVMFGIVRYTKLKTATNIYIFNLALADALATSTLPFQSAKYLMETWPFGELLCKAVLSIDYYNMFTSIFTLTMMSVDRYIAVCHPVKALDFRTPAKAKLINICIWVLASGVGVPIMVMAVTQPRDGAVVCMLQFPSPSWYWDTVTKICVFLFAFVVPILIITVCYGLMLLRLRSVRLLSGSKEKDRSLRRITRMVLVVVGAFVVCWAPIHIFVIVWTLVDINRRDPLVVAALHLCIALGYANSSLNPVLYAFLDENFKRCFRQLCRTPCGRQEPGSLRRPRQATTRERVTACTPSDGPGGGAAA
T2 sequence (P35372 whole entry): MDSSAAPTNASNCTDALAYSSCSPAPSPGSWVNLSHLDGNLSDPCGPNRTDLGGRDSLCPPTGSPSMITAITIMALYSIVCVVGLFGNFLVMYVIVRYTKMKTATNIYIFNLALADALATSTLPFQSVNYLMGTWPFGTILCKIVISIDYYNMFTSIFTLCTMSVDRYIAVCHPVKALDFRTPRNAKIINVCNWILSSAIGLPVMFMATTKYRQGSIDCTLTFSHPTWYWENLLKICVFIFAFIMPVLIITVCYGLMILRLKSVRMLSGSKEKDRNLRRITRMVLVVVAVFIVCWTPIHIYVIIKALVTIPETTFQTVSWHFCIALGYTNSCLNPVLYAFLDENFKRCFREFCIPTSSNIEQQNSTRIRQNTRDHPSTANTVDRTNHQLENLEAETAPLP

SMILES	Ki [1] [nM]	Ki [2] [nM]	Ratio Ki [3]	IC50 [4] [nM]	EC50 [5] [nM]	Emax [6] [%]	IC50 [7] [nM]	EC50 [8] [nM]
CC(C)C[C@H](NC(=O)[C@H](Cc1ccccc1)NC(=O)CNC(=O)C/C=C(\F)[C@@H](N)Cc1ccc(O)cc1)C(N)=O	94.4	7.07	0.1	46.6	959	84	186	2640
CC(C)C[C@H](NC(=O)[C@H](Cc1ccccc1)NC(=O)CNC(=O)C/C=C(\F)[C@@H](N)Cc1ccc(O)cc1)C(=O)NC1CC1	104	26.1	0.3	152	693	69	126	4260
CC(C)C[C@H](NC(=O)[C@H](Cc1ccccc1)NC(=O)CNC(=O)C/C=C(\F)[C@@H](N)Cc1ccc(O)cc1)C(=O)N(C)C	255	85.4	0.3	425	3820	63	1000	17600
CNC(=O)[C@H](CC(C)C)NC(=O)[C@H](Cc1ccccc1)NC(=O)CNC(=O)C/C=C(\F)[C@@H](N)Cc1ccc(O)cc1	55.9	9.92	0.2	50.2	667	90	42.7	7210
CCNC(=O)[C@H](CC(C)C)NC(=O)[C@H](Cc1ccccc1)NC(=O)CNC(=O)C/C=C(\F)[C@@H](N)Cc1ccc(O)cc1	54.7	20	0.4	66.2	695	70	178	2260
CC(C)C[C@H](NC(=O)[C@H](Cc1ccccc1)NC(=O)CNC(=O)C/C=C(\F)[C@@H](N)Cc1ccc(O)cc1)C(=O)O				33.7		102	363	
